The source made the active and inactive calls. The calls are words filed in the database; no cut-off is given here.
Legend:
[1] = Growth inhibition of human NCI60 cells; format: functional; details: Homo sapiens, NCI60
[2] = Inhibition of protein synthesis in cell-free extract of mouse Krebs2 cells by SDS-PAGE; format: functional
HeLa = experiment: Inhibition of protein synthesis in human HeLa cells assessed as [35S]methionine incorporation into protein treated for 45 mins before [35S]methionine addition by Whatman paper analysis; format: functional, cell-based
Nucleic Acid = experiment: Inhibition of TPA-induced SRE transfected in HEK293 cells at 0.1 to 10 uM treated 1 hr before TPA stimulation measured after 18 hrs by luciferase reporter gene assay; format: cell-based
Outline: (§1)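 HEK293 cells were grown in DMEM with 10% FBS at 37 °C and 5% CO2. They were transiently transfected with a luciferase reporter (0.1 µg/well); reporters were AP-1 (four TRE consensus copies from GCN4), NF-κB (five responsive-element copies) or SRE. After 24 h, medium went to DMEM with 0.2% FBS. Cells were pretreated 1 h with compound or DMSO, then given TPA 10 ng/mL for 18 h. Firefly luciferase was read from passive-lysis lysates, TPA alone = 100%, in quadruplicate.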

HEK293 = experiment: Inhibition of TPA-induced NF-kappaB transfected in HEK293 cells at 0.1 to 10 uM treated 1 hr before TPA stimulation measured after 18 hrs by luciferase reporter gene assay; format: cell-based; outline: as §1
[3] = biological target: Transcription factor Jun (Homo sapiens) (UniProt P05412); experiment: Inhibition of TPA-induced AP1 transfected in HEK293 cells assessed as inhibition of […] reporter activity at 0.1 to 10 uM treated 1 hr before TPA stimulation measured after 18 hrs by luciferase reporter gene assay; format: cell-based; outline: as §1
Transcription factor Jun (Homo sapiens), sequence (P05412 whole entry): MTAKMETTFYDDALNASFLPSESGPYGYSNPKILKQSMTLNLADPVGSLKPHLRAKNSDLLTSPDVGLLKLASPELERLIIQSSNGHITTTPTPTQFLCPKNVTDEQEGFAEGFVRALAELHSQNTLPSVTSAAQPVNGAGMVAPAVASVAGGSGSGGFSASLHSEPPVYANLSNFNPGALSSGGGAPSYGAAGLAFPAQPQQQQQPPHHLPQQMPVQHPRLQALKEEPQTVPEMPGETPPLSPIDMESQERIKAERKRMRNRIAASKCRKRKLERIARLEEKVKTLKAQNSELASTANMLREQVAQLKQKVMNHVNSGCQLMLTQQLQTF

| IC50 [2] [µM] | IC50 (HeLa) [nM] | inhibition [3] | Compound | GI50 [1] [nM] | inhibition (Nucleic Acid) | inhibition (HEK293) |
| --- | --- | --- | --- | --- | --- | --- |
| – | – | – | COC(=O)[C@@]12OC[C@]34[C@H]([C@@H](O)C1O)[C@@]1(C)CC(=O)C(OC(=O)/C=C(/c5ccccc5)C(F)(F)F)=C(C)[C@@H]1C[C@H]3OC(=O)[C@H](O)[C@H]42 (some centres not stated) | 7400 | – | – |
| – | – | – | COC(=O)[C@@]12OC[C@]34[C@H]([C@@H](O)[C@@H]1O)[C@@]1(C)C=C5OC(=O)C=C5[C@@H](C)[C@@H]1C[C@H]3OC(=O)[C@H](O)[C@@H]24 | 160 | – | – |
| – | – | – | CC(C)CC(=O)O[C@H]1C(=O)O[C@@H]2C[C@H]3[C@H](C)C(=O)C(O[C@@H]4O[C@H](CO)[C@@H](O)[C@H](O)[C@H]4O)=C[C@]3(C)[C@H]3[C@@H](O)[C@H](O)[C@]4(C(=O)O)OC[C@]32[C@@H]14 [BRUCEOSIDE E] | 52000 | – | – |
| 0.07 | < 1000 | – | COC(=O)[C@]12OC[C@]34[C@H]([C@@H](O)[C@@H]1O)[C@@]1(C)C=C5OC(=O)C=C5[C@@H](C)[C@@H]1C[C@H]3OC(=O)[C@H](OC(C)=O)[C@@H]24 [SERGEOLIDE] | 3.8 | – | – |
| – | – | – | CC(=O)OC(C)(C)/C(C)=C/C(=O)O[C@H]1C(=O)O[C@@H]2C[C@H]3[C@H](C)C(=O)C(O[C@@H]4O[C@H](CO)[C@@H](O)[C@H](O)[C@H]4O)=C[C@]3(C)[C@H]3[C@@H](O)[C@H](O)[C@]4(C(=O)O)OC[C@]32[C@@H]14 [BRUCEOSIDE F] | 74000 | – | – |
| 0.23 | < 1000 | inactive | COC(=O)[C@]12OC[C@]34[C@H]([C@@H](O)[C@@H]1O)[C@@]1(C)CC(=O)C(O)=C(C)[C@@H]1C[C@H]3OC(=O)[C@H](OC(=O)C=C(C)C)[C@@H]24 [BRUSATOL] | 260 | inactive | inactive |
| – | – | – | COC(=O)[C@@]12OC[C@]34[C@H]([C@H](O)[C@@H]1O)[C@@]1(C)CC(=O)C(OC(C)=O)=C(C)[C@H]1C[C@H]3OC(=O)[C@@H](OC(=O)C=C(C)C)[C@@H]24 | 790 | – | – |

| Compound | IC50 [2] [µM] | IC50 (HeLa) [nM] | inhibition [3] | GI50 [1] [nM] | inhibition (Nucleic Acid) | inhibition (HEK293) |
| --- | --- | --- | --- | --- | --- | --- |
| COC(=O)[C@@]12OC[C@]34[C@H]([C@@H](O)[C@@H]1O)[C@@]1(C)CC(=O)C(O)=C(C)[C@@H]1C[C@H]3OC(=O)[C@H](OC(=O)/C=C(\C)C(C)C)[C@@H]24 [BRUCEANTIN] | 0.41 | 51 | – | 5 | – | – |
